The record followed here is ChEMBL document CHEMBL4706641, “Novel Carboline Fungal Histone Deacetylase (HDAC) Inhibitors for Combinational Treatment of Azole-Resistant Candidiasis” (J Med Chem, 2021).

Values after ≈ are worked out from the molar mass of the structure shown. Active and inactive are the calls of the source. The rule behind the calls is not given here.

Data set [1] has as its system Candida albicans. Nature of the data set: Up-regulation of MDR1 mRNA expression in Candida albicans 0304103 at 32 ug/ml incubated for 24 hrs in presence of 32 ug/ml fluconazole by RT-PCR analysis. The class given is functional. Particulars: dose 32.0 µg/ml. The essentials: (§1)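 Cells from a 1 × 10⁶ cells/mL starting suspension were split into DMSO control, FLC 32 μg/mL, test compound 32 μg/mL and combination (32 + 32 μg/mL) groups, then incubated 24 h at 35 °C in YEPD. Total RNA was extracted and reverse-transcribed. Real-time PCR ran 40 cycles (95 °C 5 s, 60 °C 34 s). Fold change was calculated by 2^−ΔΔCt against ACT1.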

The subject of data set [2] is Candida albicans. Nature of the data set: Synergistic antifungal activity against Candida albicans 0304103 at 8 ug/ml incubated for 48 hrs in presence of 32 ug/ml fluconazole by microdilution assay. Particulars: dose 8.0 µg/ml. The class given is functional, organism-based. For orientation: Broth dilution looks for growth in wells or tubes with falling amounts of substance.

The test system of data set [3] is Candida albicans. Put plainly: Antifungal activity against Candida albicans 0304103 incubated for 48 hrs by microdilution assay. The class given is functional. Particulars: Candida albicans, 0304103, read-out: MIC80. The essentials:
(§2)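 Checkerboard broth microdilution per CLSI M27-A3 (modified), clinical Candida isolates. Exponential cells in RPMI 1640 (MOPS-buffered) at 10³ cells/mL; fluconazole 0.25–64 μg/mL crossed with test compound 2–64 μg/mL (final). 48 h at 35 °C; OD630 read with background subtracted. MIC80 = 80% growth inhibition; FICI ≤0.5 synergy, >4 antagonism.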

Data set [4] relates to Candida albicans. Put plainly: Synergistic antifungal activity against Candida albicans 4108 assessed as potentiation of fluconazole antifungal activity by measuring FICI incubated for 48 hrs in presence of fluconazole by checkerboard microdilution assay. It is filed as functional.
Data set [5] has as its target Histone deacetylase (Homo sapiens) (UniProt Q13547+O15379+Q9UBN7+Q92769+Q9UQL6+Q8WUI4+Q9BY41+Q96DB2+P56524+Q9UKV0+Q969S8). Put plainly: Inhibition of HDAC in HUVEC using Boc-Lys(Ac)-AMC substrate incubated for 18 hrs by fluorescence based assay. The class given is protein assay. The essentials:
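Human total HDAC in whole HUVEC cells: about 15000 cells/well, 24 h at 37 °C/5% CO₂ before compound; then Boc-Lys(Ac)-AMC 33 μM, 37 °C 6 h, trypsin/Nonidet P-40 stop 2 h, fluorescence Ex 360/Em 460 nm. Inhibition relative to control after blank subtraction; three independent experiments.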

Data set [6] deals with Cryptococcus neoformans. Put plainly: Synergistic antifungal activity against Cryptococcus neoformans assessed as potentiation of ITC antifungal activity by measuring ITC incubated for 48 hrs in presence of fluconazole by checkerboard microdilution assay. It is filed as functional, organism-based.
For data set [7], the system named is Candida albicans. Put plainly: Synergistic fungicidal activity against Candida albicans 0304103 assessed as potentiation of fluconazole antifungal activity at 32 ug/ml incubated for 48 hrs in presence of 64 ug/ml fluconazole by checkerboard microdilution assay. The note with it: dose 32.0 µg/ml. The class given is functional, organism-based.
In data set [8] the test system is Candida albicans. Nature of the data set: Antifungal activity against Candida albicans 0304103 infected in ICR mouse model of candidiasis assessed as reduction in fungal invasion by measuring clusters of fungal infiltration in renal pelvis at 10 mg/kg, ip dosed 24 hrs post infection and measured after 5 days by H and E staining based microscopical analysis. It is filed as functional, organism-based. The note with it: time 5.0 day. The method, boiled down:
(§3)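 Two ICR mice per group, infected and treated as in the kidney burden model (IV 5 × 10⁵ C. albicans 0304103; IP compound 10 mg/kg, fluconazole 1 mg/kg, or combination, 5 days). Kidneys fixed in 4% paraformaldehyde, paraffin-embedded, 4 μm sections, H&E stained, examined at 40× and 200×.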

Data set [9] deals with Candida albicans. Nature of the data set: Synergistic antifungal activity against Candida albicans 9884 incubated for 48 hrs in presence of fluconazole by microdilution assay. The class given is functional. The essentials:
as §2

Data set [10] relates to Candida albicans. Nature of the data set: Synergistic antifungal activity against Candida albicans 0304103 at 32 ug/ml incubated for 48 hrs in presence of 32 ug/ml fluconazole by microdilution assay. It is filed as functional, organism-based. The note with it: dose 32.0 µg/ml.
The test system of data set [11] is Candida albicans. Put plainly: Antifungal activity against Candida albicans 9884 incubated for 48 hrs by microdilution assay. The class given is functional. The method, boiled down: as §2
Data set [12] has as its system Candida albicans. Nature of the data set: Inhibition of pre-formed biofilms in Candida albicans 0304103 at 64 ug/ml incubated for 24 hrs in presence of fluconazole by XTT reduction assay. The class given is functional. The note with it: dose 64.0 µg/ml. The method, boiled down:
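Mature biofilms grown 24 h at 37 °C from C. albicans 0304103 (1.0 × 10⁶ CFU/mL in RPMI 1640), then treated with drugs alone or combined as in the formation assay; viability by XTT reduction at OD490. Three independent experiments; t-test versus control.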

The test system of data set [13] is Candida albicans. Nature of the data set: Antifungal activity against Candida albicans 0304103 infected in ICR mouse model of candidiasis assessed as reduction in kidney fungal burden at 10 mg/kg, ip dosed 24 hrs post infection and co-treated with 1 mg/kg, ip fluconazole and measured after 5 days. The class given is functional, organism-based. The note with it: time 5.0 day.

Data set [14] relates to Candida albicans. Nature of the data set: Antifungal activity against Candida albicans 0304103 infected in ICR mouse model of candidiasis assessed as reduction in kidney fungal burden at 10 mg/kg, ip dosed 24 hrs post infection and measured after 5 days. The class given is functional, organism-based. Particulars: time 5.0 day.
In data set [15] the test system is Candida albicans. Put plainly: Synergistic antifungal activity against Candida albicans 9172 assessed as fluconazole MIC incubated for 48 hrs in presence of fluconazole by microdilution assay (reference value: fluconazole alone MIC = >[…] ug/ml). The class given is functional.
Data set [16] deals with Candida albicans. Nature of the data set: Up-regulation of MDR1 mRNA expression in Candida albicans 0304103 at 32 ug/ml incubated for 24 hrs by RT-PCR analysis. It is filed as functional. Particulars: dose 32.0 µg/ml. The essentials: as §1
Data set [17] has as its system Candida albicans. Put plainly: Synergistic antifungal activity against Candida albicans 10061 assessed as potentiation of fluconazole antifungal activity by measuring FICI incubated for 48 hrs in presence of fluconazole by checkerboard microdilution assay. It is filed as functional. The essentials:
(§4)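 Checkerboard broth microdilution per CLSI M27-A3 (modified), clinical Candida isolates. 48 h at 35 °C; OD630 read with background subtracted. MIC80 = 80% growth inhibition; FICI ≤0.5 synergy, >4 antagonism.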

For data set [18], the system named is [Candida] auris. Nature of the data set: Synergistic antifungal activity against Candida auris assessed as potentiation of VRC antifungal activity by measuring VRC incubated for 48 hrs in presence of fluconazole by checkerboard microdilution assay. It is filed as functional, organism-based. Particulars: Candidozyma auris.
The test system of data set [19] is Candida albicans. Put plainly: Antifungal activity against Candida albicans 0304103 infected in ICR mouse model of candidiasis assessed as reduction in fungal invasion by measuring clusters of fungal infiltration in renal pelvis/medulla at 10 mg/kg, ip dosed 24 hrs post infection and co-treated with 1 mg/kg, ip fluconazole and measured after 5 days by H and E staining based microscopical analysis. The note with it: time 5.0 day. It is filed as functional, organism-based. The essentials:
as §3

Data set [20] in a line: Toxicity in HUVEC in presence of fluconazole. The class given is cell-based. Particulars: human, HUVEC cells.
The subject of data set [21] is Candida albicans. Put plainly: Synergistic antifungal activity against azole-resistant Candida albicans assessed as potentiation of VRC antifungal activity by measuring VRC incubated for 48 hrs in presence of fluconazole by checkerboard microdilution assay. The class given is functional.
Data set [22] has as its system Candida albicans. Nature of the data set: Synergistic antifungal activity against Candida albicans 9172 assessed as potentiation of fluconazole antifungal activity by measuring FICI incubated for 48 hrs in presence of fluconazole by checkerboard microdilution assay. The class given is functional. The method, boiled down:
as §4

For the compound `O=C(Cc1ccc(OCCCn2c3c(c4cccc(Cl)c42)CCNC3)cc1)NO`, the fold change (FC) in [1] amounted to 8. Besides, the outcome in [2], in [6], in data set [8] and in [14] was inactive. Besides, the MIC80 – broadly, an inhibitory concentration at the 80% level, which refers to growth in some studies and to a panel of isolates in others – was above 64 µg/mL in data set [3], 2 µg/mL in data set [9], 64 µg/mL (≈ 155 µM) in [11] and 0.5 µg/mL in data set [15]. In addition, the “fractional inhibitory concentration index (FICI)” value is listed as 0.035 in [4], 0.062 in [17], 0.035 in [21] and 0.039 in data set [22]. In data set [5], the inhibition entry is “inactive”. In addition, the outcome in [7], in data set [10], in data set [13], in data set [16], in data set [18] and in data set [19] was Active. Besides, the inhibition result in data set [12] is “Active”. In addition, the IC50 – broadly, the midpoint of a concentration-inhibition curve – in data set [20] was 12.2 µM.
